Assay results: ChEMBL document CHEMBL1149315, “Insertion of an aspartic acid moiety into cyclic pseudopeptides: synthesis and biological characterization of potent antagonists for the human Tachykinin NK-2 receptor” (J Med Chem, 2004)
Activity calls are given as the source filed them. Unless noted, the calls are words filed in the database; no cut-off is given here.

molecular target: T1, Substance-K receptor (Homo sapiens, UniProt P21452); test: Displacement of [125I]neurokinin A from human NK2 receptor expressed in CHOK1 cells; format: cell-based, CHO-K1; settings: not given
T1 sequence (P21452 whole entry): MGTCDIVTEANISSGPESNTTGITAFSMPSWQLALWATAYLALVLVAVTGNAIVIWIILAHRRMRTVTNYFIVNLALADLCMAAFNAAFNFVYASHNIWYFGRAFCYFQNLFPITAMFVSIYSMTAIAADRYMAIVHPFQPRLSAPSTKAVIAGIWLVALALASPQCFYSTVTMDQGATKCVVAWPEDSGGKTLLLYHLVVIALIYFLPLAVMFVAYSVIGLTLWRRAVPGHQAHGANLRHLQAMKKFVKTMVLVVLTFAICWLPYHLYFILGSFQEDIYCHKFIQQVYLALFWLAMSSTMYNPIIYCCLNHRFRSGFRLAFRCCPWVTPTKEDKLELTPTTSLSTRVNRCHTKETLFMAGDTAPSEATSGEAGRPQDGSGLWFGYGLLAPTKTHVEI
Procedure, shortened: (§1)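 Competition binding was run on membranes of cells stably transfected with the human receptor: U-373MG for NK-1, CHO-K1 for NK-2 and NK-3. NK-1 used [3H][Sar9]SP sulfone at 1.2 nM. Affinity is given as pKi (−log Ki).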

Compound | Ki
O=C1C[C@@H](NC(=O)CN2CCC(N3CCOCC3)CC2)C(=O)NC[C@@H](Cc2ccccc2)NC(=O)[C@H](Cc2ccccc2)NC(=O)[C@H](Cc2c[nH]c3ccccc23)N1 | 0.158 nM (antagonist)
N[C@@H]1CC(=O)N[C@@H](Cc2c[nH]c3ccccc23)C(=O)N[C@@H](Cc2ccccc2)C(=O)N[C@H](Cc2ccccc2)CNC1=O | 2 nM (antagonist)
O=C1C[C@@H](N2CCNCC2)C(=O)NC[C@@H](Cc2ccccc2)NC(=O)[C@H](Cc2ccccc2)NC(=O)[C@H](Cc2c[nH]c3ccccc23)N1 | 1.58 nM (antagonist)

molecular target: T2, Substance-K receptor (Oryctolagus cuniculus) (UniProt P79218); test: Antagonist activity at NK2 receptor in rabbit pulmonary artery assessed as effect on neurokinin A-induced mechanical activity; format: functional; settings: filed as antagonist
T2 sequence (whole entry): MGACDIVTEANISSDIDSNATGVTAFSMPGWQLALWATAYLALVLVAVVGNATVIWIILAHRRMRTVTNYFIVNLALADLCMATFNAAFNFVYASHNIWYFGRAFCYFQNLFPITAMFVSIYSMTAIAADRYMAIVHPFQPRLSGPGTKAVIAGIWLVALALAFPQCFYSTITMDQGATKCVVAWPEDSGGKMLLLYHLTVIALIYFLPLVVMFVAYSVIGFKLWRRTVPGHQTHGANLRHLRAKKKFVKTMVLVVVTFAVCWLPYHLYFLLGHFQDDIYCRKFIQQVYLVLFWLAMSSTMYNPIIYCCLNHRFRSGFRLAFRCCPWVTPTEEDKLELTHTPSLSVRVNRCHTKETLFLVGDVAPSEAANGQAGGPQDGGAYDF
Procedure, shortened: (§2)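 Isolated smooth muscle strips were held in oxygenated (96% O2/4% CO2) Krebs–Henseleit at NaCl 119, NaHCO3 25, KH2PO4 1.2, MgSO4 1.5, CaCl2 2.5, KCl 4.7 and glucose 11 mM. Cumulative agonist concentration–response curves were run after 15 min antagonist incubation. pKB = log(dose ratio − 1) − log[antagonist], as the mean of individual values.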

Compound | pKb
N[C@H]1CC(=O)NC[C@@H](Cc2ccccc2)NC(=O)[C@H](Cc2ccccc2)NC(=O)[C@H](Cc2c[nH]c3ccccc23)NC1=O | 7.7
O=C1CCC(=O)N[C@@H](Cc2c[nH]c3ccccc23)C(=O)N[C@@H](Cc2ccccc2)C(=O)N[C@H](Cc2ccc(Cl)c(Cl)c2)CN1 | 8.1
N[C@H]1CC(=O)N[C@@H](Cc2c[nH]c3ccccc23)C(=O)N[C@@H](Cc2ccccc2)C(=O)N[C@H](Cc2ccccc2)CNC1=O | 7.5
N[C@@H]1CC(=O)N[C@@H](Cc2c[nH]c3ccccc23)C(=O)N[C@@H](Cc2ccccc2)C(=O)N[C@H](Cc2ccccc2)CNC1=O | 7.9
O=C1C[C@H](N2CCOCC2)C(=O)NC[C@@H](Cc2ccccc2)NC(=O)[C@H](Cc2ccccc2)NC(=O)[C@H](Cc2c[nH]c3ccccc23)N1 | 8.5
O=C1C[C@@H](N2CCNCC2)C(=O)NC[C@@H](Cc2ccccc2)NC(=O)[C@H](Cc2ccccc2)NC(=O)[C@H](Cc2c[nH]c3ccccc23)N1 | 7.7
O=C1C[C@@H](N2CCOCC2)C(=O)NC[C@@H](Cc2ccccc2)NC(=O)[C@H](Cc2ccccc2)NC(=O)[C@H](Cc2c[nH]c3ccccc23)N1 | 8.9

molecular target: T3, Substance-K receptor (Rattus norvegicus) (UniProt P16610); test: Antagonist activity at NK2 receptor in rat urinary bladder assessed as effect on beta-Ala8]NKA(4-10)-induced mechanical activity; format: functional; settings: filed as antagonist; procedure, shortened: as §2
T3 sequence (whole entry): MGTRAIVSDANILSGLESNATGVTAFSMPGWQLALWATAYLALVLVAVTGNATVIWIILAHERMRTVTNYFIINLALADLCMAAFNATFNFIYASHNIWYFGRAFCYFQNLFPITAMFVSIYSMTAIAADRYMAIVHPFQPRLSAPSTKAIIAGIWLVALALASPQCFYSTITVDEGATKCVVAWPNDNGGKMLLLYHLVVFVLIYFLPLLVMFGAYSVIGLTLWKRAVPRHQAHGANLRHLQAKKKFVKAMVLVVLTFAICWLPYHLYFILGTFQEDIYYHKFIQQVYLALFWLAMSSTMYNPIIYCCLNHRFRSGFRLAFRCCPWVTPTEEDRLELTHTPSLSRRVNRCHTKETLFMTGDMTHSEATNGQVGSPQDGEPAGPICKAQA

Compound | pKb
O=C1C[C@@H](NC(=O)CN2CCC(N3CCCCC3)CC2)C(=O)NC[C@@H](Cc2ccccc2)NC(=O)[C@H](Cc2ccccc2)NC(=O)[C@H](Cc2c[nH]c3ccccc23)N1 | 9.2
O=C1CCC(=O)N[C@@H](Cc2c[nH]c3ccccc23)C(=O)N[C@@H](Cc2ccccc2)C(=O)N[C@H](Cc2ccc(Cl)c(Cl)c2)CN1 | 8.1
O=C1C[C@@H](NC(=O)CN2CCC(N3CCOCC3)CC2)C(=O)NC[C@@H](Cc2ccccc2)NC(=O)[C@H](Cc2ccccc2)NC(=O)[C@H](Cc2c[nH]c3ccccc23)N1 | 9.7
O=C1C[C@H](N2CCOCC2)C(=O)NC[C@@H](Cc2ccccc2)NC(=O)[C@H](Cc2ccccc2)NC(=O)[C@H](Cc2c[nH]c3ccccc23)N1 | 8.9
O=C1C[C@@H](N2CCOCC2)C(=O)NC[C@@H](Cc2ccccc2)NC(=O)[C@H](Cc2ccccc2)NC(=O)[C@H](Cc2c[nH]c3ccccc23)N1 | 9.2

molecular target: Substance-P receptor (Cavia porcellus) (UniProt P30547); test: Antagonist activity at NK1 receptor in guinea pig ileum assessed as effect on substance P methyl ester-induced mechanical activity; format: functional, tissue-based; settings: filed as antagonist; procedure, shortened: as §2
Sequence (P30547 whole entry): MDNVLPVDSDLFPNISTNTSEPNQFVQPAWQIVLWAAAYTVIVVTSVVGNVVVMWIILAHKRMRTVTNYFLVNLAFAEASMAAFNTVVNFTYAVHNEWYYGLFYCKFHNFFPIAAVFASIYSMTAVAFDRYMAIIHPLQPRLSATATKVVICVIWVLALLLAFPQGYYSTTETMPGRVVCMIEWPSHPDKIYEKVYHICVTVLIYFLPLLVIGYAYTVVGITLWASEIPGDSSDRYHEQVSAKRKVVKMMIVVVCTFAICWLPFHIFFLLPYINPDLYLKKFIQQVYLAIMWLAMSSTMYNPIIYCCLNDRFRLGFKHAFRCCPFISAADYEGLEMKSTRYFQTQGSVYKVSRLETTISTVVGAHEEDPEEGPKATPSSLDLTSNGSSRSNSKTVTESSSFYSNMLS

Compound | pKb
O=C1C[C@@H](NC(=O)CN2CCC(N3CCCCC3)CC2)C(=O)NC[C@@H](Cc2ccccc2)NC(=O)[C@H](Cc2ccccc2)NC(=O)[C@H](Cc2c[nH]c3ccccc23)N1 | 6.8
O=C1C[C@@H](NC(=O)CN2CCC(N3CCOCC3)CC2)C(=O)NC[C@@H](Cc2ccccc2)NC(=O)[C@H](Cc2ccccc2)NC(=O)[C@H](Cc2c[nH]c3ccccc23)N1 | 7.5
O=C1C[C@@H](N2CCOCC2)C(=O)NC[C@@H](Cc2ccccc2)NC(=O)[C@H](Cc2ccccc2)NC(=O)[C@H](Cc2c[nH]c3ccccc23)N1 | 6.2

molecular target: T4, Neuromedin-K receptor (Cavia porcellus) (UniProt P30098); test: Antagonist activity at NK3 receptor in guinea pig ileum assessed as effect on senktide-induced mechanical activity; format: functional, tissue-based; settings: filed as antagonist
T4 sequence (whole entry): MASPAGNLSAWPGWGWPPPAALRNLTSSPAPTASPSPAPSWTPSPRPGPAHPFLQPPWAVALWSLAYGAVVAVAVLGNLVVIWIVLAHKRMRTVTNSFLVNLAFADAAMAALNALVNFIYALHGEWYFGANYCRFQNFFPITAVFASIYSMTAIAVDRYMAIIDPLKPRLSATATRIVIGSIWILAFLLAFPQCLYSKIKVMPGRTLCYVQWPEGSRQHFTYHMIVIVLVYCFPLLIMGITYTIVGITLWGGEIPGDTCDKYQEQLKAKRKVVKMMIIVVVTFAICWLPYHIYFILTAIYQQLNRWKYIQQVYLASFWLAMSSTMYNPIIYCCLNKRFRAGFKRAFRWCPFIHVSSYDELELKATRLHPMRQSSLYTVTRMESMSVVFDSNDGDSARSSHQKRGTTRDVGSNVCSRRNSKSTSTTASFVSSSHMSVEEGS

Compound | pKb
O=C1C[C@@H](NC(=O)CN2CCC(N3CCCCC3)CC2)C(=O)NC[C@@H](Cc2ccccc2)NC(=O)[C@H](Cc2ccccc2)NC(=O)[C@H](Cc2c[nH]c3ccccc23)N1 | 5.8
O=C1C[C@@H](NC(=O)CN2CCC(N3CCOCC3)CC2)C(=O)NC[C@@H](Cc2ccccc2)NC(=O)[C@H](Cc2ccccc2)NC(=O)[C@H](Cc2c[nH]c3ccccc23)N1 | 6.4
O=C1C[C@@H](N2CCOCC2)C(=O)NC[C@@H](Cc2ccccc2)NC(=O)[C@H](Cc2ccccc2)NC(=O)[C@H](Cc2c[nH]c3ccccc23)N1 | 6.1

molecular target: Substance-P receptor (Homo sapiens, UniProt P25103); test: Displacement of [3H][Sar9]SP sulfone from human NK1 receptor expressed in U373MG cells; format: cell-based, U-373MG ATCC; settings: not given; procedure, shortened: as §1
Sequence (P25103 whole entry): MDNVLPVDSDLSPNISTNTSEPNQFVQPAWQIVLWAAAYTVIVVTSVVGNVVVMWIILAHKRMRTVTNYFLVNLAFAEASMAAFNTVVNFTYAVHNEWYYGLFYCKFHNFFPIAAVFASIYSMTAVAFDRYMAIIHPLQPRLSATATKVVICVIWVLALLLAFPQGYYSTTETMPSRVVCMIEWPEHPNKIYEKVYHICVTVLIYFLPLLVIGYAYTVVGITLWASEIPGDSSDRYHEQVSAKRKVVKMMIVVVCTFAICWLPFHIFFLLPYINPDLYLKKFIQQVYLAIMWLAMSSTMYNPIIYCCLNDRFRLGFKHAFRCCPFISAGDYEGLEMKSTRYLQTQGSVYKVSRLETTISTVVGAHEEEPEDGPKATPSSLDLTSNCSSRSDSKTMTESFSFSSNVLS

Compound | Ki
O=C1C[C@@H](NC(=O)CN2CCC(N3CCOCC3)CC2)C(=O)NC[C@@H](Cc2ccccc2)NC(=O)[C@H](Cc2ccccc2)NC(=O)[C@H](Cc2c[nH]c3ccccc23)N1 | 126 nM (antagonist)

molecular target: T5, Neuromedin-K receptor (Homo sapiens, UniProt P29371); test: Displacement of [125I][MePhe7]NKB from human NK3 receptor expressed in CHOK1 cells; format: cell-based, CHO-K1; settings: not given; procedure, shortened: as §1
T5 sequence (P29371 whole entry): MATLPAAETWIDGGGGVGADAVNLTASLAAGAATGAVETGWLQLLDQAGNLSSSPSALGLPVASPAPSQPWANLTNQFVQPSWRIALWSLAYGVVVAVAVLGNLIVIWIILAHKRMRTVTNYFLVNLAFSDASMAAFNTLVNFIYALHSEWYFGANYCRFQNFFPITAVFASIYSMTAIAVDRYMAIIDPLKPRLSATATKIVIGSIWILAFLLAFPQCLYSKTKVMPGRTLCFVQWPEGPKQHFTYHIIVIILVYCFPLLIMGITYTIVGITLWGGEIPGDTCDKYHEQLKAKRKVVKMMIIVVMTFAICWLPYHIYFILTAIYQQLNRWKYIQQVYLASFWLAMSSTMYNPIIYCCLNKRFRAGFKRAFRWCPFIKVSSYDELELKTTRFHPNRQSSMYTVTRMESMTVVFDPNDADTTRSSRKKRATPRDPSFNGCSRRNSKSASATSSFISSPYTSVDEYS

Compound | Ki
O=C1C[C@@H](NC(=O)CN2CCC(N3CCOCC3)CC2)C(=O)NC[C@@H](Cc2ccccc2)NC(=O)[C@H](Cc2ccccc2)NC(=O)[C@H](Cc2c[nH]c3ccccc23)N1 | 1260 nM (antagonist)

test system: Cavia porcellus; test: Inhibition of [beta-Ala8]NKA(4-10)-induced bronchoconstriction in anesthetized Dunkin Hartley guinea pig at 10 nmol/kg, it relative to control; format: functional; settings: not given
Procedure, shortened: (§3)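 Male Dunkin Hartley guinea pigs (350–400 g) were anesthetized with urethane 1.5 g/kg sc, kept at 36 °C and ventilated at 60 strokes/min. After two reproducible control responses to agonist (1 nmol/kg iv, jugular vein), antagonist was given intratracheally near the bronchial bifurcation. Dosing was 5 and 30 min before challenge, with challenges repeated every 30 min up to 4 h. Bronchoconstriction = insufflation pressure rise over basal (mmHg), expressed as % inhibition of control.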

Compound | inhibition in vivo at 0.01 µmol/kg [%]
O=C1C[C@@H](NC(=O)CN2CCC(N3CCOCC3)CC2)C(=O)NC[C@@H](Cc2ccccc2)NC(=O)[C@H](Cc2ccccc2)NC(=O)[C@H](Cc2c[nH]c3ccccc23)N1 | 80

test system: Cavia porcellus; test: Inhibition of [beta-Ala8]NKA(4-10)-induced bronchoconstriction in anesthetized Dunkin Hartley guinea pig at 100 nmol/kg, it relative to control; format: functional, organism-based; settings: 10 nmol/kg, in the assay text read “10 nmol/kg” for “100 nmol/kg”; procedure, shortened: as §3

Compound | Activity
O=C1C[C@@H](NC(=O)CN2CCC(N3CCOCC3)CC2)C(=O)NC[C@@H](Cc2ccccc2)NC(=O)[C@H](Cc2ccccc2)NC(=O)[C@H](Cc2c[nH]c3ccccc23)N1 | Active

test system: Cavia porcellus; test: Inhibition of [beta-Ala8]NKA(4-10)-induced bronchoconstriction in intratracheally dosed anesthetized Dunkin Hartley guinea pig; format: functional; settings: Trachea, inhaled or nasal; procedure, shortened: as §3

Compound | ED50 [µmol/kg]
O=C1C[C@@H](NC(=O)CN2CCC(N3CCOCC3)CC2)C(=O)NC[C@@H](Cc2ccccc2)NC(=O)[C@H](Cc2ccccc2)NC(=O)[C@H](Cc2c[nH]c3ccccc23)N1 | 0.00015
